The structures appear in SMILES notation. Where a SMILES comes first, the peptide text is derived from it.

The assay deals with T1, UDP-N-acetylglucosamine--peptide N-acetylglucosaminyltransferase 110 kDa subunit (Homo sapiens) (UniProt O15294).
T1 sequence (whole entry): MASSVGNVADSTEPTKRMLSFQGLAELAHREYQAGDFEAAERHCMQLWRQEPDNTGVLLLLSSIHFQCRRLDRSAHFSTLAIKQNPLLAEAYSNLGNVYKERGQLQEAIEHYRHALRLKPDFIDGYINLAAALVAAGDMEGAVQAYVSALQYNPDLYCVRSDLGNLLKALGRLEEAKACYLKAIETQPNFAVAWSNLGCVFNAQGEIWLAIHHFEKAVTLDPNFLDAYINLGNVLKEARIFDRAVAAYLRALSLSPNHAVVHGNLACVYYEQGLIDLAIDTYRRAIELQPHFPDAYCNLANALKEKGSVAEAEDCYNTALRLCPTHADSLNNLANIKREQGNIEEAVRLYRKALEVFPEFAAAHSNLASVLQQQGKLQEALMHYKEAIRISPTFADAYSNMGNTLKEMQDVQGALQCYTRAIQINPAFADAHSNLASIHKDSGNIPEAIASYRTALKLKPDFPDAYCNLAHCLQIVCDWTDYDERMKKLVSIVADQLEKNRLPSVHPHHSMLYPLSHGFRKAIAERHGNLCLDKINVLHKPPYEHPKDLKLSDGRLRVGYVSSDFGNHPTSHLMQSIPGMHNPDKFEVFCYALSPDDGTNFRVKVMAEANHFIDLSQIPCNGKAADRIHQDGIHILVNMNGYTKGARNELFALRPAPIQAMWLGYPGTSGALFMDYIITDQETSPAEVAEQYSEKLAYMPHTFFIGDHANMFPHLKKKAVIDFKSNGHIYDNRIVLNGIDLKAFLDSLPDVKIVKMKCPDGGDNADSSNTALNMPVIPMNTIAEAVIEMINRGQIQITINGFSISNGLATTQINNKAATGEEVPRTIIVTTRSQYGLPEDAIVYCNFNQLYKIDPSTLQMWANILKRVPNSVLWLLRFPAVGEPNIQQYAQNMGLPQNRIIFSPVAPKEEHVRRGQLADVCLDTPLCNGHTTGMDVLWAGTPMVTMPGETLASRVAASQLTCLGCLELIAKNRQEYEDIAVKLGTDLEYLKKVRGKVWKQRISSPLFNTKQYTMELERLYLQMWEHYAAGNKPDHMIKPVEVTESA
Description: Binding affinity to human OGT expressed in Escherichia coli […] cells assessed as alpha-FLAG-HRP activity relative to alpha-A-crystallin peptide by azido-ELISA. The settings on record: BL21-DE3. A digest of the protocol: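 Biotinylated peptides are reacted at saturating levels with Ni-column-purified human OGT from E. coli BL21(DE3), plus UDP-GlcNAz 62.5 μM, MgCl2 12.5 μM and β-mercaptoethanol 1 mM, for 4 h at 37 °C. Reactions are stopped with pH 4.5 sodium acetate and captured on NeutrAvidin. Product is tagged with phosphine-FLAG, detected by anti-FLAG-HRP/TMB at A450, normalized to the parent peptide after Ala-peptide background subtraction. Data are from 3 experiments, each in triplicate.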
(In an ELISA, binding on a coated surface is turned into a signal by an enzyme label.)
As for `CC(C)[C@H](NC(=O)[C@@H]1CCCN1C(=O)[C@H](C)NC(=O)[C@H](C)N)C(=O)N[C@@H](CO)C(=O)N[C@@H](CCCNC(=N)N)C(=O)N[C@@H](CCC(=O)O)C(=O)N[C@@H](CCC(=O)O)C(=O)N[C@@H](CCCCN)C(=O)O` (H-AAPVSREEK-OH), the Activity is 0.4.
As to `CC(C)[C@H](NC(=O)[C@@H]1CCCN1C(=O)[C@H](CCC(=O)O)NC(=O)[C@H](C)N)C(=O)N[C@@H](CO)C(=O)N[C@@H](CCCNC(=N)N)C(=O)N[C@@H](CCC(=O)O)C(=O)N[C@@H](CCC(=O)O)C(=O)N[C@@H](CCCCN)C(=O)O` (H-AEPVSREEK-OH), the Activity came to 0.5.
In the case of `CC[C@H](C)[C@H](NC(=O)[C@H](C)N)C(=O)N[C@@H](C)C(=O)N[C@H](C(=O)N[C@@H](CO)C(=O)N[C@@H](CCCNC(=N)N)C(=O)N[C@@H](CCC(=O)O)C(=O)N[C@@H](CCC(=O)O)C(=O)N[C@@H](CCCCN)C(=O)O)C(C)C` (H-AIAVSREEK-OH), the Activity came out at 0.1.
Consider `CC[C@H](C)[C@H](NC(=O)[C@H](C)N)C(=O)N[C@@H](CCC(=O)O)C(=O)N[C@H](C(=O)N[C@@H](CO)C(=O)N[C@@H](CCCNC(=N)N)C(=O)N[C@@H](CCC(=O)O)C(=O)N[C@@H](CCC(=O)O)C(=O)N[C@@H](CCCCN)C(=O)O)C(C)C` (H-AIEVSREEK-OH), for which the Activity was found to be 0.
Regarding `CC[C@H](C)[C@H](NC(=O)[C@H](C)N)C(=O)N1CCC[C@H]1C(=O)N[C@@H](C)C(=O)N[C@@H](CO)C(=O)N[C@@H](CCCNC(=N)N)C(=O)N[C@@H](CCC(=O)O)C(=O)N[C@@H](CCC(=O)O)C(=O)N[C@@H](CCCCN)C(=O)O` (H-AIPASREEK-OH), the Activity was determined as 0.1.
The result for `CC[C@H](C)[C@H](NC(=O)[C@H](C)N)C(=O)N1CCC[C@H]1C(=O)N[C@@H](CCC(=O)O)C(=O)N[C@@H](CO)C(=O)N[C@@H](CCCNC(=N)N)C(=O)N[C@@H](CCC(=O)O)C(=O)N[C@@H](CCC(=O)O)C(=O)N[C@@H](CCCCN)C(=O)O` (H-AIPESREEK-OH) reads 0.2.
The value for `CC[C@H](C)[C@H](NC(=O)[C@@H]1CCCN1C(=O)[C@@H](NC(=O)[C@H](C)N)[C@@H](C)CC)C(=O)N[C@@H](CO)C(=O)N[C@@H](CCCNC(=N)N)C(=O)N[C@@H](CCC(=O)O)C(=O)N[C@@H](CCC(=O)O)C(=O)N[C@@H](CCCCN)C(=O)O` (H-AIPISREEK-OH) was 0.3; that for `CC[C@H](C)[C@H](NC(=O)[C@H](C)N)C(=O)N1CCC[C@H]1C(=O)N1CCC[C@H]1C(=O)N[C@@H](CO)C(=O)N[C@@H](CCCNC(=N)N)C(=O)N[C@@H](CCC(=O)O)C(=O)N[C@@H](CCC(=O)O)C(=O)N[C@@H](CCCCN)C(=O)O` (H-AIPPSREEK-OH) was 0.1; that for `CC[C@H](C)[C@H](NC(=O)[C@H](C)N)C(=O)N1CCC[C@H]1C(=O)N[C@@H](CCCNC(=N)N)C(=O)N[C@@H](CO)C(=O)N[C@@H](CCCNC(=N)N)C(=O)N[C@@H](CCC(=O)O)C(=O)N[C@@H](CCC(=O)O)C(=O)N[C@@H](CCCCN)C(=O)O` (H-AIPRSREEK-OH) was 0.
The result for `CC[C@H](C)[C@H](NC(=O)[C@H](C)N)C(=O)N1CCC[C@H]1C(=O)N[C@H](C(=O)N[C@@H](CO)C(=O)N[C@@H](C)C(=O)N[C@@H](CCC(=O)O)C(=O)N[C@@H](CCC(=O)O)C(=O)N[C@@H](CCCCN)C(=O)O)C(C)C` (H-AIPVSAEEK-OH) reads 0; that for `CC[C@H](C)[C@H](NC(=O)[C@H](C)N)C(=O)N1CCC[C@H]1C(=O)N[C@H](C(=O)N[C@@H](CO)C(=O)N[C@@H](CCC(=O)O)C(=O)N[C@@H](CCC(=O)O)C(=O)N[C@@H](CCC(=O)O)C(=O)N[C@@H](CCCCN)C(=O)O)C(C)C` (H-AIPVSEEEK-OH), 0.
Take `CC[C@H](C)[C@H](NC(=O)[C@H](CO)NC(=O)[C@@H](NC(=O)[C@@H]1CCCN1C(=O)[C@@H](NC(=O)[C@H](C)N)[C@@H](C)CC)C(C)C)C(=O)N[C@@H](CCC(=O)O)C(=O)N[C@@H](CCC(=O)O)C(=O)N[C@@H](CCCCN)C(=O)O` (H-AIPVSIEEK-OH): the Activity is 0.1.
The result for `CC[C@H](C)[C@H](NC(=O)[C@H](C)N)C(=O)N1CCC[C@H]1C(=O)N[C@H](C(=O)N[C@@H](CO)C(=O)N1CCC[C@H]1C(=O)N[C@@H](CCC(=O)O)C(=O)N[C@@H](CCC(=O)O)C(=O)N[C@@H](CCCCN)C(=O)O)C(C)C` (H-AIPVSPEEK-OH) reads 0; that for `CC[C@H](C)[C@H](NC(=O)[C@H](C)N)C(=O)N1CCC[C@H]1C(=O)N[C@H](C(=O)N[C@@H](CO)C(=O)N[C@@H](CCCNC(=N)N)C(=O)N[C@@H](C)C(=O)N[C@@H](CCC(=O)O)C(=O)N[C@@H](CCCCN)C(=O)O)C(C)C` (H-AIPVSRAEK-OH), 5; that for `CC[C@H](C)[C@H](NC(=O)[C@H](C)N)C(=O)N1CCC[C@H]1C(=O)N[C@H](C(=O)N[C@@H](CO)C(=O)N[C@@H](CCCNC(=N)N)C(=O)N[C@@H](CCC(=O)O)C(=O)N[C@@H](C)C(=O)N[C@@H](CCCCN)C(=O)O)C(C)C` (H-AIPVSREAK-OH), 0.6.
Consider `CC[C@H](C)[C@H](NC(=O)[C@H](C)N)C(=O)N1CCC[C@H]1C(=O)N[C@H](C(=O)N[C@@H](CO)C(=O)N[C@@H](CCCNC(=N)N)C(=O)N[C@@H](CCC(=O)O)C(=O)N[C@@H](CCC(=O)O)C(=O)N[C@@H](CCCCN)C(=O)O)C(C)C` (H-AIPVSREEK-OH), for which the Activity turned out to be 1.
The result for `CC[C@H](C)[C@H](NC(=O)[C@H](CCC(=O)O)NC(=O)[C@H](CCCNC(=N)N)NC(=O)[C@H](CO)NC(=O)[C@@H](NC(=O)[C@@H]1CCCN1C(=O)[C@@H](NC(=O)[C@H](C)N)[C@@H](C)CC)C(C)C)C(=O)N[C@@H](CCCCN)C(=O)O` (H-AIPVSREIK-OH) reads 0.1; that for `CC[C@H](C)[C@H](NC(=O)[C@H](C)N)C(=O)N1CCC[C@H]1C(=O)N[C@H](C(=O)N[C@@H](CO)C(=O)N[C@@H](CCCNC(=N)N)C(=O)N[C@@H](CCC(=O)O)C(=O)N1CCC[C@H]1C(=O)N[C@@H](CCCCN)C(=O)O)C(C)C` (H-AIPVSREPK-OH), 0.3; that for `CC[C@H](C)[C@H](NC(=O)[C@H](C)N)C(=O)N1CCC[C@H]1C(=O)N[C@H](C(=O)N[C@@H](CO)C(=O)N[C@@H](CCCNC(=N)N)C(=O)N[C@@H](CCC(=O)O)C(=O)N[C@@H](CCCNC(=N)N)C(=O)N[C@@H](CCCCN)C(=O)O)C(C)C` (H-AIPVSRERK-OH), 0.2.
Regarding `CC[C@H](C)[C@H](NC(=O)[C@H](C)N)C(=O)N1CCC[C@H]1C(=O)N[C@H](C(=O)N[C@@H](CO)C(=O)N[C@@H](CCCNC(=N)N)C(=O)N1CCC[C@H]1C(=O)N[C@@H](CCC(=O)O)C(=O)N[C@@H](CCCCN)C(=O)O)C(C)C` (H-AIPVSRPEK-OH), the Activity came out at 4.7.
The value for `CC[C@H](C)[C@H](NC(=O)[C@H](C)N)C(=O)N1CCC[C@H]1C(=O)N[C@H](C(=O)N[C@@H](CO)C(=O)N[C@@H](CCCNC(=N)N)C(=O)N[C@@H](CCCNC(=N)N)C(=O)N[C@@H](CCC(=O)O)C(=O)N[C@@H](CCCCN)C(=O)O)C(C)C` (H-AIPVSRREK-OH) was 0.6; that for `CC[C@H](C)[C@H](NC(=O)[C@H](C)N)C(=O)N[C@@H](CCCNC(=N)N)C(=O)N[C@H](C(=O)N[C@@H](CO)C(=O)N[C@@H](CCCNC(=N)N)C(=O)N[C@@H](CCC(=O)O)C(=O)N[C@@H](CCC(=O)O)C(=O)N[C@@H](CCCCN)C(=O)O)C(C)C` (H-AIRVSREEK-OH) was 0.2; that for `CC(C)[C@H](NC(=O)[C@@H]1CCCN1C(=O)[C@@H]1CCCN1C(=O)[C@H](C)N)C(=O)N[C@@H](CO)C(=O)N[C@@H](CCCNC(=N)N)C(=O)N[C@@H](CCC(=O)O)C(=O)N[C@@H](CCC(=O)O)C(=O)N[C@@H](CCCCN)C(=O)O` (H-APPVSREEK-OH) was 0.1.
The result for `CC(C)[C@H](NC(=O)[C@@H]1CCCN1C(=O)[C@H](CCCNC(=N)N)NC(=O)[C@H](C)N)C(=O)N[C@@H](CO)C(=O)N[C@@H](CCCNC(=N)N)C(=O)N[C@@H](CCC(=O)O)C(=O)N[C@@H](CCC(=O)O)C(=O)N[C@@H](CCCCN)C(=O)O` (H-ARPVSREEK-OH) reads 0; that for `CC[C@H](C)[C@H](NC(=O)[C@@H](N)CCC(=O)O)C(=O)N1CCC[C@H]1C(=O)N[C@H](C(=O)N[C@@H](CO)C(=O)N[C@@H](CCCNC(=N)N)C(=O)N[C@@H](CCC(=O)O)C(=O)N[C@@H](CCC(=O)O)C(=O)N[C@@H](CCCCN)C(=O)O)C(C)C` (H-EIPVSREEK-OH), 1.

Source of the values: ChEMBL document CHEMBL1149538, “A high-throughput assay for O-GlcNAc transferase detects primary sequence preferences in peptide substrates” (Bioorg Med Chem Lett, 2007).
